Screens deposited in PubChem BioAssay by The Scripps Research Institute Molecular Screening Center.
Most compounds without a hit are left out; they make up all but 3.9% or so of the library.
OX1R antag-1 = antagonists of human orexin 1 receptor | O43613 | hit rate 0.43% among 330,000 | CHO/OX1R cells, Fluo-8 calcium fluorescence, orexin A | inhibition, % at 5 µM | AID 434989;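 active = inhibition above its plate's threshold, mean inhibition of all tested compounds on the plate plus 3 SD, cut at about 37% in these data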;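 note: 0% = orexin A challenge wells and 100% = SB-334867-A antagonist wells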
CHO parental Ca = counter-screen for OX1R antagonists: effect in parental CHO cells; inhibition, % at 5.6 µM; parental CHO-K1, ATP-induced calcium, Fluo-8 fluorescence; AID 463079; hit rate 0.63% among 330,000;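 active = inhibition above that plate's mean sample inhibition plus 3 SD, cut at about 26% in these data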;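 note: 0% = ATP-challenged DMSO wells and 100% = DMSO wells without ATP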
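Test system: parental CHO cells; detection: calcium-sensitive Fluo-8 fluorescence; evaluation: percent inhibition of calcium signal; also added: ATP as calcium-mobilizing challenge; repeats: one well per compound; control set: ATP-challenged DMSO wells low, unchallenged DMSO wells high; compound: single nominal dose of 5.6 µM per compound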
TAAR1 antagonist = antagonists of human TAAR1; AID 624466; inhibition, % at 3 µM; Q96RJ0; hit rate 1.5% among 360,000; CHO RD-HGA16 TAAR1, Fluo-8 calcium fluorescence, antagonist;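 active = inhibition above a per-plate cutoff, the mean inhibition of test compounds on that plate plus 3 SD, cut at about 49% in these data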;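 note: 0% = DMSO plus EC80 beta-PEA response and 100% = DMSO alone without agonist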
Target sequence (Q96RJ0 whole entry, looked up): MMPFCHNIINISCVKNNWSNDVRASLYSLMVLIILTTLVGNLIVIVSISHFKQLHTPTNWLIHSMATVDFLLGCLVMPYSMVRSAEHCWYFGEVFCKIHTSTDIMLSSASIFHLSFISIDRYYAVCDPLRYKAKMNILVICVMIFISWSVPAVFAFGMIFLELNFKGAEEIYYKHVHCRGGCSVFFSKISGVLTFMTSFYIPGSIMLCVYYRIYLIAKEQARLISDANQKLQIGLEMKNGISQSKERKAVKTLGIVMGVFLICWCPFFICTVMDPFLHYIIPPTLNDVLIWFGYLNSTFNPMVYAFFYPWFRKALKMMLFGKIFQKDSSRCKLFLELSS
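Assay system: RD-HGA16 CHO cells with stable hTAAR1 and Gα16 / Reagent: EC80 β-phenethylamine stimulus / Doses: 3 µM, single point / Timing: dye loading 75 min at 37 °C, then 30 min room temperature / Measured by: Fluo-8 intracellular calcium dye fluorescence, real-time kinetic reads / Controls: vehicle wells and EC80 agonist wells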
OX1R antag-2 = antagonists of human orexin 1 receptor (OX1R). OX1R-expressing cells, FRET antagonist read-out. inhibition, % at 6.6 µM. hit rate 1.8% among 330,000. AID 485270; in the data active = inhibition mostly above about 38%, no sharp cut-off; inactive = mostly below about 40%;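 note: 0% = agonist challenge alone and 100% = reference antagonist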
TAAR1 ag = human TAAR1 agonism; AID 624467; hit rate 0.99% among 360,000; activation, % at 3 µM; Q96RJ0; CHO RD-HGA16 TAAR1, Fluo-8 calcium fluorescence; vehicle wells 0%, saturating PEA agonist 100%;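 active = activation above the mean activation of all test compounds in the run plus 3 SD, cut at about 38% in these data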
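Benchmarks: low control DMSO, high control PEA (EC100); System: CHO RD-HGA16 cells carrying human TAAR1 plus Gα16; Detection: Fluo-8 fluorescence, 5 s baseline then 140 s kinetic read; Schedule: 17-24 h plating, Fluo-8 75 min 37 °C, 30 min RT; Read-out basis: % activation from peak over basal fluorescence ratio, DMSO-to-PEA scaled.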
* hit, by the source's call; x = no result given.

SMILES | OX1R antag-1 | CHO parental Ca | TAAR1 antagonist | OX1R antag-2 | TAAR1 ag
CCOC(=O)N1CCN(CCC(=O)c2ccc(Cl)cc2)CC1 | -5.8 | -9.2 | -6.0 | 38.2 | 37.5*
Cc1ccc(NC(=O)c2nc[nH]c2C(=O)NCCCCNC(=O)c2[nH]cnc2C(=O)Nc2ccc(C)cc2)cc1 | -10.0 | -9.0 | 60.2* | 1.1 | 17.8
O=C(Nc1cccc(OC(F)(F)F)c1)c1ccc(-c2cccnc2)c2ccoc12 | x | x | 16.3 | x | 8.0
O=C1C=C(c2ccc(C(=O)O)c(Cl)c2)C[C@@H](c2ccc3c(c2)OCO3)C1 | -29.2 | -8.1 | 13.5 | 18.1 | 9.2
CCOC(=O)Cc1csc(NC(=O)Cn2cnc3c2c(=O)n(C)c(=O)n3C)n1 | -4.2 | -1.9 | 11.9 | 4.7 | 3.9
N/C(=N\N=C/c1ccc(Br)cc1)N/N=C\c1ccc(Br)cc1 | -19.4 | -4.7 | -1.6 | 13.2 | 8.2
O=C(Nc1cccc(-c2nc3ncccc3o2)c1)c1ccccc1 | -10.2 | -22.5 | 22.7 | 56.0* | 7.7
COc1ccc(-c2nc(NC(=O)c3[nH]c(C)c(C(C)=O)c3C)sc2C)cc1 | -20.2 | -7.5 | 88.3* | 18.8 | 46.1*
Cc1ccc(-c2nnn(CC(=O)N(CC(=O)NC3CCCCC3)c3cnc4ccccc4c3)n2)o1 | -15.9 | -19.4 | -11.3 | 15.7 | 12.8
O=C(/C=C/c1ccc([N+](=O)[O-])cc1)Nc1cccc(S(=O)(=O)NC2=NCCCCC2)c1 | -26.2 | -10.2 | 49.3* | 11.2 | 7.2
N=c1c(C(=O)NCC2CCCO2)cc2c(=O)n3ccccc3nc2n1C1CCCC1 (stereo not given) | -20.2 | -29.0 | -9.4 | 44.7* | 0.1
CCCn1c(SCC(=O)NC2CCCCC2)nnc1C1CC1 | -13.6 | -12.4 | 7.9 | 9.7 | -0.3
COc1ccc(NC(=O)COC(=O)CC23CC4CC(CC(C4)C2)C3)c([N+](=O)[O-])c1 | -2.7 | -11.6 | -28.6 | 18.2 | 0.4
CCCCCCSc1cc(-c2nc3ccc(C)cn3c2NCCCC)ccc1OC | 36.1 | 26.6 | 48.2 | 8.7 | 11.1
CCOC(=O)c1c(NC(=O)CSc2nnc(-c3c[nH]c4ccccc34)n2CCOC)sc2c1CCCC2 | 12.2 | 2.5 | -13.3 | 40.7* | -1.0
COc1cccc(C(=O)NNc2c3ccccc3nc3ccccc23)c1 | -2.2 | -7.3 | 43.5 | 41.7* | 9.4
COc1ccc(Cl)cc1C(=O)N(Cc1nc(-c2cccc(C)c2)no1)C(C)C | -23.1 | 47.3* | 29.5 | 29.5 | -0.8
CC1(C)NC(=O)N(CC(O)COc2ccccc2C(=O)Nc2ccccc2)C1=O (stereo not given) | -8.1 | -11.8 | 34.0 | 15.4 | 11.7
O=C(/C=C/c1ccc(OCCCF)cc1)Nc1ccnc(-c2ccncc2)n1 | 21.7 | 30.0 | 15.7 | 84.5* | 11.5
COc1ccc(OC)c(S(=O)(=O)N2CCN(c3c(C)cccc3C)CC2)c1 | -28.8 | 26.0* | 3.2 | 13.0 | -1.7
COc1ccc(CNC(=O)Cc2cccs2)cc1 | -2.2 | 2.6 | x | 3.7 | x
NC(=O)c1ccc(N2CCN(S(=O)(=O)c3cccs3)CC2)c([N+](=O)[O-])c1 | 56.1* | 45.6* | 21.8 | 14.9 | 24.7
O=C(Cc1ccccc1)N/N=C/c1ccc([N+](=O)[O-])s1 | -9.4 | -13.9 | 0.6 | 57.6 | 30.5
O=C(NCC(c1ccco1)N1CCc2ccccc2C1)c1cccc([N+](=O)[O-])c1 (stereo not given) | 2.7 | -24.2 | 16.5 | 27.0 | 2.3
Cc1cccc(-n2cnc3c(c2=O)c2nc4ccccc4nc2n3Cc2ccco2)c1 | -7.2 | -22.7 | 3.0 | 68.9* | 6.7
SMILES | OX1R antag-1 | CHO parental Ca | TAAR1 antagonist | OX1R antag-2 | TAAR1 ag
O=C(c1cnc(N2CCN(c3ncccn3)CC2)c2ccccc12)N1CCN(c2ccccn2)CC1 | 0.6 | -5.3 | 61.0* | 9.4 | 18.1
CC(C)=NNc1nc2c(c(=O)[nH]c(=O)n2C)n1CCCc1ccccc1 | -33.2 | -30.4 | -8.8 | 5.9 | 1.7
COC(=O)C1=C(C)N(Cc2ccccc2C(F)(F)F)C(=NCc2ccc3c(c2)OCO3)NC1c1ccccc1C(F)(F)F (stereo not given) | x | x | -50.0 | x | 1.1
CCCCOCCCNC(=O)C[C@@H]1C[C@@]2(C(=O)OCC)CCC=C2N(Cc2cccc3ccccc23)C1=O | x | x | -3.0 | x | -1.5
O=C(O)/C=C\c1cn(-c2ccccc2)nc1-c1cc2ccccc2o1 | 15.4 | 10.3 | 0.6 | 76.4* | 0.9
O=C(Cc1ccccc1[N+](=O)[O-])NCc1ccco1 | -11.6 | -9.9 | 7.2 | 8.4 | 6.0
